From PubChem BioAssay
M4 antag = human M4 muscarinic receptor antagonists, primary screen, CHO cells, Fluo-8 calcium fluorescence; Muscarinic acetylcholine receptor M4 (Homo sapiens), P08173; CHO-hM4 cells, ACh EC80; inhibition, % at 3 µM; 360,000 tested, 0.73% active; AID 624125, 2012;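 active means inhibition above its plate's cutoff, the mean inhibition of sample wells plus 3 SD, cut at about 27% in these data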;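 further: 0% = acetylcholine EC80 with DMSO and 100% = DMSO without agonist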
Target sequence (P08173 whole entry, looked up): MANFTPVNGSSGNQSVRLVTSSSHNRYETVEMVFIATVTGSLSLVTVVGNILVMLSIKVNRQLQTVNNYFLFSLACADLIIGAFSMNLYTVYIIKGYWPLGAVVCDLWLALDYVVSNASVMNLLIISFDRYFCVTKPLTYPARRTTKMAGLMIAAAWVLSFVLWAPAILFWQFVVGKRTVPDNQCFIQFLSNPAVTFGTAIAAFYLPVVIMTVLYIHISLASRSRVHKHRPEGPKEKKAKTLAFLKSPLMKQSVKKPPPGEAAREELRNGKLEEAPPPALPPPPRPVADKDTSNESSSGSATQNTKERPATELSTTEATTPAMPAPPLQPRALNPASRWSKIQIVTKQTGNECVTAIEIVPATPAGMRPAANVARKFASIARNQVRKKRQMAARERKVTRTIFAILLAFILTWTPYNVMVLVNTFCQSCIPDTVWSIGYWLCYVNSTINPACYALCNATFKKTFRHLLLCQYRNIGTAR
CHRM4 agonist = human M4 muscarinic receptor agonists, primary screen, CHO-K1 cells, Fluo-8 calcium fluorescence. CHO-K1 hM4/Gqi5; vehicle 0%, full acetylcholine response 100%. Muscarinic acetylcholine receptor M4 (Homo sapiens), P08173. activation, % at 3 µM. 360,000 tested, 0.14% active;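 active means activation above the run mean over all test wells plus 3 SD, cut at about 32% in these data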;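 further: peak over basal fluorescence ratio per well then scaled between controls; 0% = DMSO wells and 100% = acetylcholine at EC100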
M5 PAM = human M5 muscarinic receptor positive allosteric modulators, primary screen, CHO-K1 cells, Fluo-8 calcium fluorescence; AID 624038, 2012; 360,000 tested, 0.3% active; activation, % at 3 µM; Muscarinic acetylcholine receptor M5 (Homo sapiens), P08912; CHO-K1 hM5, ACh EC20 PAM; 0% = ACh EC20, 100% = ACh EC100;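 active means activation above the run cutoff, the mean activation of all test compounds plus 3 SD, cut at about 18% in these data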
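Assay system – human M5 receptor in CHO-K1 cells · Read-out – % activation, ACh-normalized · Technique – Fluo-8 calcium fluorescence · Dosing – single-point, 3 µM nominal · Incubation – Fluo-8 loading 80 min at 37 °C plus 30 min room temperature · Repeats – singlicate, one well per test compound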
CHRM5 agonist = human M5 muscarinic receptor agonists, primary screen, CHO-K1 cells, Fluo-8 calcium fluorescence. 360,000 tested, 0.19% active. Muscarinic acetylcholine receptor M5 (Homo sapiens), P08912. activation, % at 3 µM. CHO-K1 hM5 cells; 0% DMSO wells, 100% maximal acetylcholine response;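 active means activation above the run's mean over test compounds plus 3 SD, cut at about 23% in these data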;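 further: signal is peak over basal fluorescence ratio across the kinetic read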
M4 PAM = human M4 muscarinic receptor positive allosteric modulators, primary screen, CHO-K1 cells, Fluo-8 calcium fluorescence; 360,000 tested, 0.4% active; AID 624126, 2012; activation, % at 3 µM; Muscarinic acetylcholine receptor M4 (Homo sapiens), P08173; CHO-K1 hM4/Gqi5, ACh EC20; 0% = ACh EC20, 100% = maximal ACh;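 active means activation above its plate's cutoff, the mean activation of sample wells plus 3 SD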
M5 antag = human M5 muscarinic receptor antagonists, primary screen, CHO cells, Fluo-8 calcium fluorescence | Muscarinic acetylcholine receptor M5 (Homo sapiens), P08912 | CHO-hM5 cells, ACh EC80 | inhibition, % at 3 µM | 360,000 tested, 0.59% active | AID 624040, 2012;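 active means inhibition above a per-plate cutoff, the mean of that plate's test compounds plus 3 SD, cut at about 27% in these data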;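 further: 0% = acetylcholine EC80 with DMSO and 100% = DMSO without agonist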
Active calls of the source: *; ! = a repeat was not active. In the library only some 1.9% were active in any assay of this set; here they are far more common.

SMILES	M4 antag	CHRM4 agonist	M5 PAM	CHRM5 agonist	M4 PAM	M5 antag
COc1ccccc1C(=O)NCCC(=O)NCC(c1ccco1)N1CCCC1 (stereo not drawn)	6.3	0.8	2.8	0.7	2.8	-1.4
CCCCOc1cccc(C2C(C(=O)c3cccs3)=C(O)C(=O)N2Cc2cccnc2)c1 (stereo not drawn)	-5.0	0.1	-3.7	-4.1	-3.2	0.8
Nc1nnn(CC(=O)N/N=C/c2cccc3ccccc23)n1	4.7	1.1	18.1*	8.5	2.6	23.8
CC1CC(C)(C)OC(C[N+]2(C)CCCCC2)O1 (stereo not drawn)	36.5*	-0.1	-32.6	-19.9	-46.1	31.4*
CCOc1ccc(-n2nnc3c(=O)n(CC(=O)N4CCCc5ccccc54)cnc32)cc1	87.9*	-0.2	-10.6	-0.5	-18.1	1.6
C[C@@H]1CCCCO[C@@H](CN(C)C(=O)CCCN(C)C)[C@@H](C)CN([C@H](C)CO)C(=O)c2cc(NC(=O)CCC(F)(F)F)ccc2O1	-3.0	0.5	4.4	2.1	1.0	-1.5
O=S(=O)(NCCCN1CCOCC1)c1ccc2c(c1)OCCO2	3.4	-0.3	22.1*	1.9	-1.1	-3.8
O=C(Nc1ccnn1C1CCN(C(=O)c2cccc(C(F)(F)F)c2)CC1)C1CC1	-7.8	2.3	0.8	-2.6	21.3*	11.0
CCCCCCN1C[C@H](O)[C@@H](n2cc(-c3ccc(F)cc3)nn2)C[C@@H]1c1ccccc1	-7.2	-0.4	-3.9	-0.5	-0.6	5.4
CCOC(=O)c1sc(NCc2ccco2)c(-c2nc3ccccc3s2)c1N	-4.6	2.1	3.5	0.7	1.1	3.8
Cc1ccccc1/C=N/NC(=O)Cn1nnc(N)n1	-7.4	1.2	6.5	-0.9	11.8	-7.6
O=C(Cn1c(=O)c2cccn2c2cccnc21)N1CCN(c2ccccc2F)CC1	-9.5	7.9	24.9*	1.1	1.4	26.4
CC(CN1c2ccccc2Sc2ccccc21)N(C)C (stereo not drawn)	98.7*	1.1	-18.0	-0.4	-18.6	98.6*
Cc1ccc(NC(=O)CSc2nn(-c3ccccc3)c(=S)s2)cc1S(=O)(=O)N(C)C	22.9	13.3	-17.4	0.8	-12.4	29.7*
O=C(NNc1ccccc1Br)C(O)(c1cccc(C(F)(F)F)c1)c1cccc(C(F)(F)F)c1	10.7	3.8	-17.7	-4.1	-16.5	29.4*
COc1ccc(CC(NC(C)=O)C(=O)N2CCN(C(=O)N(C(C)C)C(C)C)CC2)cc1 (stereo not drawn)	29.3*	2.5	11.9	0.9	3.0	-7.5
O=[N+]([O-])c1cccc(COc2ccc(CN3CCCCC3)cc2)c1	55.5*	4.7	-17.3	-1.8	-16.7	15.1
Cc1[nH]n(-c2nc(-c3ccccc3F)cc(=O)[nH]2)c(=O)c1CCO	-0.6	0.9	-6.4	-1.2	2.0	3.4
CC(C)c1ccc(NC(=O)C2CC(=O)N(C3CCCC3)C2)cc1 (stereo not drawn)	-19.1	4.1	-2.6	-3.5	18.3*	5.6
COC(=O)c1ccc(CN2CCCC(CCC(=O)NCc3ccc(C)o3)C2)cc1 (stereo not drawn)	59.0*	0.5	0.5	-10.9	-20.3	8.4
Cn1ccnc1C1CCCCN1Cc1nc(Cc2cccc(C(F)(F)F)c2)no1 (stereo not drawn)	38.6*	2.8	-15.5	-11.3	-21.3	-4.7
CC(=O)c1ccc(NC(=O)CN2CCCCCC2)cc1	-30.6	2.0	4.4	-7.3	8.5	-9.9
CCc1nnc(NC(=O)CCC(=O)N2CCN(c3cccc(Cl)c3)CC2)s1	-10.3	3.1	2.6	-1.1	-2.4	-4.4
CC[C@H](C)[C@H]1CNC(=S)N1CC1CCN(CCCC2CCCC2)CC1	26.6*	2.5	-17.5	-3.0	-14.3	16.0
Cc1nc2cc(Nc3ccncc3)ccc2s1	-5.5	1.4	3.9	-16.4	2.6	2.0
SMILES	M4 antag	CHRM4 agonist	M5 PAM	CHRM5 agonist	M4 PAM	M5 antag
Cc1c(C(C)(C)O)[nH]c2ccc(C(F)(F)F)cc12	4.3	8.2	-6.0	2.6	1.7	10.8
Cc1ccc(S(=O)(=O)N(CC(=O)Nc2ccccc2)C(=O)N2CCN(C)CC2)cc1	1.0	-0.1	3.1	0.5	19.7*	1.6
COc1ccc(NC(=O)C2CCCCN2S(=O)(=O)c2ccccc2)cc1S(=O)(=O)N1CCOCC1 (stereo not drawn)	10.1	16.4	-18.2	1.9	-11.8	13.3
COCCN1C(=O)C(=O)/C(=C(/O)c2ccc(C)cc2)C1c1ccccn1 (stereo not drawn)	-6.2	0.5	6.1	-1.4	5.5	-7.3
O=S(=O)(Nc1ccc(S(=O)(=O)N2CCCC2)cc1)c1ccc(F)cc1	-0.9	2.3	7.7	-2.0	3.4	-3.6
COC(=O)c1ccc(CN2CCN(C3CCCC3)C(CCO)C2)cc1 (stereo not drawn)	76.7*	1.4	-7.9	-10.0	-21.2	-2.3
Nc1nc(SCC(=O)Nc2ccc(OC(F)(F)F)cc2)[nH]c(=O)c1NC(=O)c1ccc(Br)o1	-16.5	0.5	-11.4	-4.6	10.1	33.9*
Cc1ccc(NC(=O)CC2SC(=NC3CCCCC3)NC2=O)cc1 (stereo not drawn)	-8.5	0.0	0.9	-5.1	18.4*	-1.9
O=C(Nc1ccn(CCCN2CCC(N3CCOCC3)CC2)c(=O)n1)OCc1ccccc1	-4.3	1.9	3.9	0.1	1.8	-9.2
N#CC1=C(N2CCCCC2)c2cc3c(n2C1=O)CCCC3	30.5*	2.3	-2.6	-4.5	-19.1	12.9
COc1ccc(Cc2nnc(NC(=O)CSc3ccccc3)s2)cc1OC	-6.4	14.0	-1.1	28.5*	1.4	-2.7
CC1CCN(C(C)C(=O)Nc2cc(S(=O)(=O)N3CCCCC3)ccc2Cl)CC1 (stereo not drawn)	1.6	-1.7	-1.9	1.4	2.2	11.8
CCOC(=O)[C@]12CCC=C1N(Cc1cccc3ccccc13)C(=O)[C@H](CC(=O)NCc1ccc(OC)c(OC)c1)C2	-6.5	9.0	-11.3	0.3	-3.7	-3.6
